Measured values collected from several papers.
Protocols differ between the studies behind these lines. pIC50, pKd: −log10 of the molar value.
Target: Histone deacetylase 1 (HDAC1, Homo sapiens, UniProt Q13547)

| Compound | assay | endpoint | value |
| --- | --- | --- | --- |
| CCCC[C@H](NC(=O)C1CN(C)C1)c1ncc(-c2cc3ccccc3nc2OC)[nH]1 | enzyme activity, inhibitor | pIC50 | 7.17 |
| CCCON(Cc1ccc(C(=O)NO)cc1)C(=O)Nc1ccc(N(C)C)cc1 | enzyme activity, inhibitor, fluorescence | pIC50 | 6.15 |
| O=C(NO)c1ccc(NC(=O)C2(c3ccc(C(F)(F)F)c(F)c3)CCCC2)cc1 | enzyme activity, inhibitor | pIC50 | 6.65 |
| CCCON(Cc1ccc(C(=O)NO)cc1)C(=O)Nc1ccccc1 | enzyme activity, inhibitor, fluorescence | pIC50 | 6.13 |
| O=C(NO)c1ccc(NC(=O)C2(c3ccccc3)CCOCC2)c(F)c1 | enzyme activity, inhibitor | pIC50 | 7.14 |
| C=CCC[C@@H]1NC(=O)[C@H]2CCCN2C(=O)[C@H](Cc2ccccc2)NC(=O)C(C)(C)NC1=O | enzyme activity, inhibitor | pIC50 | < 3.52 |
| C/C=C1\NC(=O)[C@H]2CSSCC/C=C/[C@H](CC(=O)N[C@H](C(C)C)C(=O)N2)OC(=O)[C@H](C(C)C)NC1=O | cell-free assay | pKd | 8.50 |
| O=C(NO)c1ccc(NC(=O)C2(c3ccc(Cl)cc3)CCCC2)c(F)c1 | enzyme activity, inhibitor | pIC50 | 6.11 |
| O=C(CCCCCCC(=O)Nc1ccc([C@H]2O[C@@H](CSc3nc(-c4ccccc4)c(-c4ccccc4)o3)C[C@@H](c3ccc(CO)cc3)O2)cc1)NO | cell-free assay | pKd | < 4.52 |
| Cc1nc2ccccc2n1Cc1ccc(C(=O)NO)cn1 | enzyme activity, inhibitor | pIC50 | 4.55 |
| CC(C)C[C@H]1CC(=O)N[C@@H](C)C(=O)N[C@@H](CCCCCC(=O)O)C(=O)N[C@@H](Cc2c[nH]c3ccccc23)C(=O)N1 | enzyme activity, inhibitor | pIC50 | 7.00 |
| CCC[C@H](NC(=O)C1CN(C)C1)c1ncc(-c2cc3ccccc3nc2OC)[nH]1 | enzyme activity, inhibitor, fluorescence | pIC50 | 6.55 |
